Results filed as inconclusive are left out. Active and inactive are the calls of the source.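 How the source made its calls: active means compounds raising caspase signal whose fitted AC50 is at or under a set limit scaled from top dose; inconclusive means flat fit at middling activation, or poor curve fit; inactive means the rest.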
What was measured:
[1] = apoptosis induction, MEWO cells without priming – caspase-Glo luminescence, dry powder, counter-screen for Bcl2-A1 inhibitor project, dose response (AID 488948); details: MEWO unprimed cells, caspase-3/7 Glo luminescence, 3 h, stronger effect = higher value
Method in brief: (§1)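 Buffer or medium: RPMI-1640, 10% fetal bovine serum | System: Unprimed MEWO cells expressing A1, no BIM or tBID priming | Amount: 2500 cells per well | Read-out basis: Caspase activation from luminescent signal | Schedule: 3 h compound at 37 °C, 1 h CaspaseGlo | Technique: CaspaseGlo luminescence after 1 h at room temperature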

[2] = system: MEWO unprimed cells, caspase-3/7 Glo luminescence, 3 h; assay: as above
Method in brief: as §1

CCc1nnc(NC(=O)c2nc(S(=O)(=O)Cc3ccccc3)ncc2Cl)s1
max caspase activation ([1]; at 0.068 µM): -1.73% (inactive)

COc1cc(/C=C(/C#N)c2nc3ccccc3[nH]2)ccc1OCC(=O)Nc1ccccc1C(C)C
max caspase activation ([1]; at 9 µM): 2.17% (inactive)

Nc1nc(F)nc2c1ncn2[C@@H]1O[C@H](CO)[C@@H](O)[C@H]1O
max caspase activation ([1]; at 0.1 µM): 2.46% (inactive)

Cc1cccc(CS(=O)(=O)c2ncc(Cl)c(C(=O)Nc3nnc(C(C)C)s3)n2)c1
max caspase activation ([1]; at 150 µM): -3.23% (inactive)

CCOC(=O)CSC1=N/C(=C/c2ccc(-n3cncn3)cc2)C(=O)N1C(C)=O
AC50 [2]: > 150 µM (inactive)

CC(=O)N[C@H]1[C@H](O[C@H]2CC[C@@]3(C)C(CC[C@]4(C)C3CC=C3[C@@H]5CC(C)(C)CC[C@]5(C(=O)OC5OCC(O)C(O)C5O)C(O)C[C@]34C)C2(C)C)O[C@H](COC2OCC(O)C(OC3OCC(O)C(O)C3O)C2O)[C@@H](O[C@@H]2O[C@@H](C)[C@H](O)[C@@H](O)[C@H]2O[C@@H]2O[C@@H](C)[C@H](O)[C@@H](O)[C@H]2O)[C@@H]1O (some centres undefined)
max caspase activation ([1]; at 135 µM): -2.6% (inactive)

C/C1=C/C(=O)O[C@@H]2C[C@@H](CC[C@H](C)/C=C\CC1)O[C@@](O)(C1CSC(=O)N1)C2 (some centres undefined)
max caspase activation ([1]; at 46 µM): 1.79% (inactive)

Cc1c(CCOC(=O)c2ccc(N3CCOCC3)c([N+](=O)[O-])c2)sc[n+]1CC#N
AC50 [2]: > 100 µM (inactive)

Cn1c(=NC(=O)CCl)sc2ccccc21
max caspase activation ([1]; at 0.068 µM): -1.67% (inactive)

COc1cccc(C(=O)C(C#N)=C(SC)SC)c1
max caspase activation ([1]; at 150 µM): -3.79% (inactive)

Cc1ccc(CS(=O)(=O)c2ncc(Cl)c(C(=O)Nc3nnc(C(C)C)s3)n2)cc1
max caspase activation ([1]; at 100 µM): -3.83% (inactive)

Cc1ccc(Sc2c([N+](=O)[O-])c(=O)n(C)c3ccccc23)cc1
max caspase activation ([1]; at 100 µM): 3.9% (inactive)

O=C(CCl)N=c1sccn1Cc1ccccc1Cl
AC50 [2]: > 150 µM (inactive)

CCSc1nnc(NC(=O)c2nc(S(=O)(=O)Cc3ccc(F)cc3)ncc2Cl)s1
max caspase activation ([1]; at 150 µM): -5.59% (inactive)

O=C(Oc1cccc(/C=N/Nc2nc(Nc3ccccc3)nc(N3CCOCC3)n2)c1)c1ccco1
max caspase activation ([1]; at 68 µM): 2.05% (inactive)

Cc1cc(C(=O)CCl)c(C)n1CCc1ccc(Cl)cc1
AC50 [2]: 18.4 µM

C=C1[C@@H](C)[C@H]2[C@H](Cc3ccccc3)NC(=O)[C@]23OC(=O)/C=C\[C@H](O)CCC[C@@H](C)C/C=C/[C@H]3[C@@H]1O
max caspase activation ([1]; at 2.6 µM): 2.11% (inactive)

COc1ccc(N(C(=O)CCl)C(C(=O)NCCc2ccccc2)c2cccs2)cc1Cl (centres undefined)
AC50 [2]: 15.6 µM

CC(C)(C)n1nc(-c2ccc(Cl)cc2)c2c(N)ncnc21
max caspase activation ([1]; at 150 µM): 4.52% (inactive)

Source: PubChem BioAssay AID488948 (Broad Institute, 2010)
